Experimental data pooled from the literature.
Lines come from different studies, so protocols differ.
Target: Cytochrome P450 2C8 (CYP2C8, Homo sapiens, UniProt P10632)
Observed: enzyme activity
Action: inhibitor

| Structure (SMILES) | assay | test system | conditions | measurement | value |
| --- | --- | --- | --- | --- | --- |
| CCc1cc(/C(C)=N/OCc2ccc(C3CCCCC3)c(C(F)(F)F)c2)ccc1CN1CC(C(=O)O)C1 | – | human, liver microsomes | 20 min | IC50 | > 1100 nM |
| COc1ccn2c(Nc3ccccc3F)c(-c3ccncn3)nc2c1 | – | – | – | IC50 | 1000 nM |
| NS(=O)(=O)NCCNc1nonc1C(=NO)Nc1ccc(F)c(Br)c1 | – | – | – | IC50 | > 10000 nM |
| N#C[C@H](C[C@@H]1CCCNC1=O)NC(=O)[C@H](CC1CC1)NC(=O)c1cc2cccc(Cl)c2[nH]1 | – | human, liver microsomes | – | IC50 | 3900 nM |
| C=CC(=O)Nc1cc(Nc2nccc(Nc3cc(Cl)c(F)cc3C(C)(C)O)n2)c(OC)cc1N1CC[C@@H](N(C)C)C1 | – | human, liver microsomes | – | IC50 | > 30000 nM |
| Cc1cc(C)c2c(c1)[C@@H](N(Cc1cc(C(F)(F)F)cc(C(F)(F)F)c1)c1nnn(C)n1)CCCN2C[C@H]1CC[C@H](C(=O)O)CC1 | – | human, liver microsomes | pH 7.4 | Ki | 1300 nM |
| Ic1ccc(CSCn2ccnc2)cc1 | – | – | 30 min, pH 7.4 | IC50 | 566 nM |
| Cc1cc2c(F)c(Oc3ncnn4cc(OC[C@@H](C)O)c(C)c34)ccc2[nH]1 | fluorescence | – | 15 min | IC50 | 3080 nM |
| Cc1ccc2nc(-c3ccccc3)c(CNc3ccc(F)cc3)n2c1 | – | – | – | IC50 | 1000 nM |
| C[C@@H](c1ccc2nccn2c1)n1nnc2ncc(-c3cnn(C)c3)nc21 | – | human, liver microsomes | pH 7.4 | IC50 | 16000 nM |
